Source: ChEMBL document CHEMBL4033794, “Discovery of Trifluoromethyl Glycol Carbamates as Potent and Selective Covalent Monoacylglycerol Lipase (MAGL) Inhibitors for Treatment of Neuroinflammation” (J Med Chem, 2018)
In brackets after ≈: the same amount, converted by molar mass. Activity calls are given as the source filed them. The rule behind the calls is not given here.

What was measured:
[1] = target: T1, Fatty-acid amide hydrolase 1 (Homo sapiens, UniProt O00519); test: Inhibition of recombinant human FAAH using fluorogenic arachidonoyl-AMC as substrate preincubated for 30 mins followed by substrate addition measured after 60 mins by fluorescence based assay
T1 sequence (O00519 whole entry): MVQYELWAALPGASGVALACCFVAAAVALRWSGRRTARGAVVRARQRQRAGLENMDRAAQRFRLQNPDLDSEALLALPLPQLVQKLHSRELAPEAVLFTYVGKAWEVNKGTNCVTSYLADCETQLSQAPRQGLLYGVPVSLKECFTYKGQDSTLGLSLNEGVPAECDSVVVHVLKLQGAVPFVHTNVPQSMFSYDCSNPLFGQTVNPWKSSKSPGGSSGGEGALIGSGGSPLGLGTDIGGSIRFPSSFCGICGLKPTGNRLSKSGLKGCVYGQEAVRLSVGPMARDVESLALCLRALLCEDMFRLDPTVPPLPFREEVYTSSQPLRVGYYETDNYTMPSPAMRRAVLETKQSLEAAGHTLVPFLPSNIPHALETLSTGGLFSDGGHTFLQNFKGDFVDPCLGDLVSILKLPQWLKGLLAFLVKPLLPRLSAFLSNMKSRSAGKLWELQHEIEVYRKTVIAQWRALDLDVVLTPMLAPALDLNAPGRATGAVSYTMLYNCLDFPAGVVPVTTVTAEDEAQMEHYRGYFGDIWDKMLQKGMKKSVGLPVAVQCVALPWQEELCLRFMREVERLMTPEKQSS
Summary of the method: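 Human recombinant FAAH (0.0125 U final) in 50 mM Tris pH 9.0, 1 mM EDTA, preincubated 30 min at room temperature with compound (30 μM to 0.3 nM final); arachidonoyl-AMC 5 μM added, 60 min reaction, read Ex/Em 355/460. Inhibition vs no-compound and full-inhibition controls; four-parameter fit; geometric mean of ≥3 experiments.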

[2] = Thermodynamic solubility of the compound at pH 6.5 after 24 hrs; type: physicochemical; settings: buffer, read-out: Therm_solubility
[3] = Intrinsic clearance in human liver microsomes; type: ADME, microsome; settings: read-out: CLH
Summary of the method: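 Substrate depletion in human liver microsomes; intrinsic clearance scaled to mL/min/kg.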

[4] = target: T2, CES1 (liver carboxylesterase 1) (Homo sapiens, UniProt P23141); test: Inhibition of human CES1 at 10 uM
T2 sequence (P23141 whole entry): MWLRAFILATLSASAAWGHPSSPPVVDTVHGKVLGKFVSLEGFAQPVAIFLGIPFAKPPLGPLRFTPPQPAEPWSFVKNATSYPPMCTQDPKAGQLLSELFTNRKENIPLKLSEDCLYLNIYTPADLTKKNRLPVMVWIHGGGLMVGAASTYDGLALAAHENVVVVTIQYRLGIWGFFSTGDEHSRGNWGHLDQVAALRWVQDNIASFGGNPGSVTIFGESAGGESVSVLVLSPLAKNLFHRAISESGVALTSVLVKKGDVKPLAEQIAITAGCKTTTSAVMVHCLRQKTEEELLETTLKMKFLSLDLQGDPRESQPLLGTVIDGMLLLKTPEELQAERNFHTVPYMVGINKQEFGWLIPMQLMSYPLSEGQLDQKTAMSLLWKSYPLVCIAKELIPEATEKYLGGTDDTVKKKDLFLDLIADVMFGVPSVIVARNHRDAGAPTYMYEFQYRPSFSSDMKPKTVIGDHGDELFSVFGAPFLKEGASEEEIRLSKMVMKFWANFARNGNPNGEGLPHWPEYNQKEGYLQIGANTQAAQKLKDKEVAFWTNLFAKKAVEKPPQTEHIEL
Summary of the method: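 Panel of 42 human serine hydrolases, each exposed to inhibitor at 10 µM; activity expressed as percent inhibition.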

[5] = Plasma clearance in Wistar Hannover rat at 1 mg/kg, iv administered as bolus dose via jugular vein cannula measured up to 24 hrs post dose by HPLC-MS/MS analysis; type: ADME, organism-based
Summary of the method: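 Rats (n = 2) given 1 mg/kg IV bolus via jugular vein cannula, solution in 3% DMA/10% Solutol HS15/10% Miglyol/77% of 20% SBECD in water, 1 mL/kg. Carotid cannula blood pre-dose and 0.083–24 h; plasma by HPLC-MS/MS; non-compartmental analysis.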

[6] = target: CYP3A4 (Homo sapiens, UniProt P08684); test: Inhibition of CYP3A4 (unknown origin) at 3 uM; type: ADME
Sequence of CYP3A4 (P08684 whole entry, canonical isoform): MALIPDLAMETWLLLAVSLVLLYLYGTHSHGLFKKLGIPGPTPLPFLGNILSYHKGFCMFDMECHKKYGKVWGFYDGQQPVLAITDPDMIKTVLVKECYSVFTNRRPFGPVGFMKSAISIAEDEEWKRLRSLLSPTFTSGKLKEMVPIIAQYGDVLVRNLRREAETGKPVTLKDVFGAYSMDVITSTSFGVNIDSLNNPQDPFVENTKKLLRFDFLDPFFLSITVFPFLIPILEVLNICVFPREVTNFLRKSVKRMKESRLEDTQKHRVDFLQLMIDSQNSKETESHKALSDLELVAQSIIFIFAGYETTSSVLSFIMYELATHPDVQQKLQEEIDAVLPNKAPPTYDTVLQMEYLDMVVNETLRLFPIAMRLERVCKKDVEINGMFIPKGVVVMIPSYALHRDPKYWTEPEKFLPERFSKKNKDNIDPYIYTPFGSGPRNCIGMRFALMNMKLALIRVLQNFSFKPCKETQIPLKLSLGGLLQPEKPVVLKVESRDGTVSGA
Summary of the method: (§1)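 Competitive inhibition screen of CYP3A4, 2D6, 2C9, 2C8 and 1A2 using isoform-relevant probe substrates, compound at 3 μM.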

[7] = target: CYP2C9 (Homo sapiens, UniProt P11712); test: Inhibition of CYP2C9 (unknown origin) at 3 uM; type: ADME; summary of the method: as §1
Sequence of CYP2C9 (P11712 whole entry): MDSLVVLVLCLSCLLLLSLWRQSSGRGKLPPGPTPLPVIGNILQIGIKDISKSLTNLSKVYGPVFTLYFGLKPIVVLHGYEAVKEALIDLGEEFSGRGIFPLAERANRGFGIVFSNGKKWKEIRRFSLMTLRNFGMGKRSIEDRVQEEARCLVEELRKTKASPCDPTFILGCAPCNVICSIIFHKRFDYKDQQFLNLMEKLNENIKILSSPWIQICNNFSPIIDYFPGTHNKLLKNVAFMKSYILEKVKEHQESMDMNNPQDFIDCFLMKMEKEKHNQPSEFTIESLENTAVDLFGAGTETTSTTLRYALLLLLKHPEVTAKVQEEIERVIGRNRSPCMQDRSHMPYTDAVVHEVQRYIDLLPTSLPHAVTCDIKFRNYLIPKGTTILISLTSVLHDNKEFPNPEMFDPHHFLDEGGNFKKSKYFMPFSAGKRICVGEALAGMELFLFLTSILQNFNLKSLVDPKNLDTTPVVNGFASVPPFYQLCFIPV

[8] = target: T3, CYP2C8 (Homo sapiens, UniProt P10632); test: Inhibition of CYP2C8 (unknown origin) at 3 uM; type: ADME; summary of the method: as §1
T3 sequence (P10632 whole entry): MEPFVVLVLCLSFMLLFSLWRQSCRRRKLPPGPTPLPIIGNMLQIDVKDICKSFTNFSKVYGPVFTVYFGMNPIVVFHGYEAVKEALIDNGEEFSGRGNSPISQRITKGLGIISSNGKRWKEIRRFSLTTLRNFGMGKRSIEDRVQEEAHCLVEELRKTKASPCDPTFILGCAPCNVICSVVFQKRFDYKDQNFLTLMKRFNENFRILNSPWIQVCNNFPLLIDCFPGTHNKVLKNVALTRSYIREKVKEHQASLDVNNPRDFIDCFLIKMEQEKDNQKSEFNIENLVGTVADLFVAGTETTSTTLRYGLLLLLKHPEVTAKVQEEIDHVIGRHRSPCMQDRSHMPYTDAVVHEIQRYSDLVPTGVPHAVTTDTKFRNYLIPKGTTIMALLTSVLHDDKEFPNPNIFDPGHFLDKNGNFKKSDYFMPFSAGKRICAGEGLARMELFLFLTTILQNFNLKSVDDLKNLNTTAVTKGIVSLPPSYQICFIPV

[9] = Cmax in C57BL6J mouse brain at 1 mg/kg, sc up to 24 hrs post dose; type: ADME, organism-based; design: dose 1 mg/kg, route subcutaneous
[10] = target: Cannabinoid receptor 1 (Homo sapiens, UniProt P21554); test: Displacement of [3H]CP55940 from human CB1 receptor expressed in CHOK1 cell membranes at 10 uM after 120 mins by scintillation counting method
Sequence of Cannabinoid receptor 1 (P21554 whole entry): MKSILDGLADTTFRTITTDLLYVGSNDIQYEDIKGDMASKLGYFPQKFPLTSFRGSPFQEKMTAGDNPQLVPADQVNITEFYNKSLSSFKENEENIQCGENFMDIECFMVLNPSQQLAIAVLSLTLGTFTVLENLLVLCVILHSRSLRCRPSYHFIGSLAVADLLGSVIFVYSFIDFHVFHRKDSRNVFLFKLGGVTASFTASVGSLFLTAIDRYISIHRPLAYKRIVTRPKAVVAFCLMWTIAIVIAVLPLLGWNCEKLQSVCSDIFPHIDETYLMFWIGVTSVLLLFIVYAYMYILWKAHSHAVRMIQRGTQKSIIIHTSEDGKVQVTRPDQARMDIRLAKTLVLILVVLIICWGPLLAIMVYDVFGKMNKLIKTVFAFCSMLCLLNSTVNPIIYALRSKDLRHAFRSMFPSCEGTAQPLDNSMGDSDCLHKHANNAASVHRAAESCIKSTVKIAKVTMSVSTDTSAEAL

[11] = Drug metabolism in human hepatocytes assessed as glucuronide conjugate formation; type: ADME, cell-based, Hepatocyte
[12] = test system: Mus musculus; test: Time at which unbound brain concentration stays above in vitro MAGL IC50 in C57BL6J mouse at 1 mg/kg, sc up to 24 hrs post dose
Summary of the method: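 Male C57BL6J mice dosed 1 mg/kg SC in DMSO:Cremophor:saline 5:5:90, 10 mL/kg; plasma and brain taken at 0.5, 1, 2, 4, 8, 12, 24 h. Drug measured in plasma and cerebellum; 2-AG and arachidonic acid in brain hemisphere, compared with vehicle-treated mice.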

[13] = species on record: Mus musculus; settings: C57BL6J, 1 mg/kg
[14] = species on record: Mus musculus; settings: C57BL6J, 1 mg/kg; remark: listed apart in the source

IC50 [1]: 3.1 µM
solubility thermodynamic at 24 h [2]: 25 µM (≈ 9.98 µg/mL)
CLint scaled [3]: < 8 mL/min/kg
inhibition at 10 µM [4]: 80%
clearance [5]: 61 mL/min/kg
inhibition at 3 µM [6]: < 10%
inhibition at 3 µM [7]: < 10%
inhibition at 3 µM [8]: < 10%
Cmax [9]: > 1000 nM
inhibition [10]: inactive
Drug metabolism [11]: Metabolite_Detected
Compound: O=C(O[C@H](CO)C(F)(F)F)N1C[C@@H]2[C@H](C1)[C@H]2c1ccn(-c2ccc(F)cc2)n1
Time [12]: 2 h
inhibition [13]: Active
inhibition [14]: Active
